Assay results taken from BindingDB's records for doi:10.1021/jm049389h (Johns Hopkins University, 2005).

Molecular target: Fatty acid synthase (Homo sapiens, UniProt P49327)
Assay: Inhibitory concentration against purified human fatty acid synthase activity in ZR-75-1 breast cancer cells
Procedure, shortened: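 FAS purified from ZR-75-1 human breast cancer cells (2 µg per well). Overall reaction read at 37 °C as malonyl-CoA-dependent NADPH oxidation at 340 nm, every 10 s for 5 min. Average of duplicate runs; neg means IC50 > 50 µg/mL.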

Fatty acid synthase, sequence (P49327 whole entry): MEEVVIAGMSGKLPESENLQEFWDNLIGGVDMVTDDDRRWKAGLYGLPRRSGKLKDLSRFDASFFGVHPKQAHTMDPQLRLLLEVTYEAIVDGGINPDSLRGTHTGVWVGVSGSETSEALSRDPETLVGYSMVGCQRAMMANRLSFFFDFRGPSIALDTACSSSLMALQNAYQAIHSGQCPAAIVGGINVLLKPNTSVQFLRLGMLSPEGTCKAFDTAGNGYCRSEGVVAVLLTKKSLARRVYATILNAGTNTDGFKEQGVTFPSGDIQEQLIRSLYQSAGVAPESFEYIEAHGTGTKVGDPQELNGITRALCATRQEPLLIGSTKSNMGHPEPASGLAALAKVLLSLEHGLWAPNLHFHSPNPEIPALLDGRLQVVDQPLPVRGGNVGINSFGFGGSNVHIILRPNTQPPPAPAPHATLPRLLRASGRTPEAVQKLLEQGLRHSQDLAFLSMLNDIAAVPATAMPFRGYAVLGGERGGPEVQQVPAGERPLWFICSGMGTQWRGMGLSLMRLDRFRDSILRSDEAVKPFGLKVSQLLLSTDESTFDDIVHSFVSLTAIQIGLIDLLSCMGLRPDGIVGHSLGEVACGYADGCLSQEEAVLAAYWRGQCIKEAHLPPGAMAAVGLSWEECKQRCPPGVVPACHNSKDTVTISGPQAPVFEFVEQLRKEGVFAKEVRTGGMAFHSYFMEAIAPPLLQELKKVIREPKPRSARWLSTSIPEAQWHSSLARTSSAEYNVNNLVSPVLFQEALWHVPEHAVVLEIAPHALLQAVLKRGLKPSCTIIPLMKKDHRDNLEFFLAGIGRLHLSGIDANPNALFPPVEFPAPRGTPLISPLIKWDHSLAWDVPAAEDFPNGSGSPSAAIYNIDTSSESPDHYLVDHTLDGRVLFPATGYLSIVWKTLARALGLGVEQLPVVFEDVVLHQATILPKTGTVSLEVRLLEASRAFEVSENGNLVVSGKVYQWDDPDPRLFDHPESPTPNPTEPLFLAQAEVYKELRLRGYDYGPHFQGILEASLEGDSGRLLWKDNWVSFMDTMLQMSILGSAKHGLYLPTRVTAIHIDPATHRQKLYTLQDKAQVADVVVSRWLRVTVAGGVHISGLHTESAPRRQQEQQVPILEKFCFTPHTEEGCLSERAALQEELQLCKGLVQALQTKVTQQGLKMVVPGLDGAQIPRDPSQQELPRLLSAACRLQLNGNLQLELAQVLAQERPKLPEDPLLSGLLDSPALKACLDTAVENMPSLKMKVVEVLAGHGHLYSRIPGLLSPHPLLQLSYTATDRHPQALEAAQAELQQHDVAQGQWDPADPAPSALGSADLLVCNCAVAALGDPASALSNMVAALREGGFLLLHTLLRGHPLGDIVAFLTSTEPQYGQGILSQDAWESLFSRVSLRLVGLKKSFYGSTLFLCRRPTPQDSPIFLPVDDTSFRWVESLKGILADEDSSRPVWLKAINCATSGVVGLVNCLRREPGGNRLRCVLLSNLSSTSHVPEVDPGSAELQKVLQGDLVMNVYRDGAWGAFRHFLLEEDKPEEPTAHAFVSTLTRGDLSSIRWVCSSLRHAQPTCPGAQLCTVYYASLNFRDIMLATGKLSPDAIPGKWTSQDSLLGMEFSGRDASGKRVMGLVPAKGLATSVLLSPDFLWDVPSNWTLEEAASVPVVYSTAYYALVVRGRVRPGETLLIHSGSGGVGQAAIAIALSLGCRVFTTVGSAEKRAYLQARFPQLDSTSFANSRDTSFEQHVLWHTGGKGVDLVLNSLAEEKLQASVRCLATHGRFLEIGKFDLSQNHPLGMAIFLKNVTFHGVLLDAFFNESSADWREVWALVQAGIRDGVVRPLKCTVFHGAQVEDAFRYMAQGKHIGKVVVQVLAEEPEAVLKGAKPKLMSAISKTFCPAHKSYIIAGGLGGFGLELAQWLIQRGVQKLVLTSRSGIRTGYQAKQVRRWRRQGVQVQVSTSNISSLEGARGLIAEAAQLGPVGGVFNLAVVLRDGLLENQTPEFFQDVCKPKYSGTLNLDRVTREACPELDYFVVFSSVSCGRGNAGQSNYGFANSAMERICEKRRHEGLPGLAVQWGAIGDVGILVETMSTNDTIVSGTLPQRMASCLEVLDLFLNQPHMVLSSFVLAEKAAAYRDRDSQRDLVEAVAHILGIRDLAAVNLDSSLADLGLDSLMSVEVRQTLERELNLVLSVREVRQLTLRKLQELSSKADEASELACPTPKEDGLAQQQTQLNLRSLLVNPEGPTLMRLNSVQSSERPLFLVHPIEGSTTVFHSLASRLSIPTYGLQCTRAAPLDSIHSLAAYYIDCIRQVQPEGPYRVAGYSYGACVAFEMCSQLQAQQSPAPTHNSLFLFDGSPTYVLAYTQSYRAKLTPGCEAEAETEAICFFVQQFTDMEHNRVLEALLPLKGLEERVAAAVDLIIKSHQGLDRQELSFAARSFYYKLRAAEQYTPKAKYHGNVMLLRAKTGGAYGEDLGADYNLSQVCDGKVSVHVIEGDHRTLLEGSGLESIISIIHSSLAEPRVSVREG

For C=C/C(C)=C/[C@@]1(C)SC(=O)C(C)C1=O (stereo partly drawn) [(R)-(+)-Thiolactomycin], the IC50 was 99.8 µM.
